NPY1 pot ag – human NPY-Y1 potentiation or agonism, primary screen | NPY-Y1 expressing cells, potentiator/agonist activation | activation, % at 3.6 µM | 220,000 compounds, 0.37% hits; in the data active = activation above about 33%, passing the limit was not always enough;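 note: cells stimulated with NPY at EC10 then isoproterenol at EC100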
Target sequence (P25929 whole entry, looked up): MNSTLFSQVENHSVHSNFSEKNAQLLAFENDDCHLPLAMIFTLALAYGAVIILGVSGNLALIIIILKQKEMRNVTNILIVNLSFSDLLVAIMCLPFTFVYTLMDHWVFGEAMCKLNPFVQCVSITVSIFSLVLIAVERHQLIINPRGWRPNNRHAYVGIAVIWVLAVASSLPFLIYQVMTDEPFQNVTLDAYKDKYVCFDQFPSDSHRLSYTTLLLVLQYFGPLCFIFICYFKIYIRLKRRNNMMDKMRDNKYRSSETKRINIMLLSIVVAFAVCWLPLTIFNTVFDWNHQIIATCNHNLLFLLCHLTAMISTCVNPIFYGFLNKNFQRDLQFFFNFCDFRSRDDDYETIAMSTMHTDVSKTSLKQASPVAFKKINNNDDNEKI
NPY-Y2 PAM-ag – potentiators or agonists of human neuropeptide Y receptor Y2. P49146. cells expressing NPY-Y2, potentiator/agonist read-out. activation, % at 3.6 µM. 220,000 compounds, 0.45% hits; in the data active = activation above about 27%;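 note: cells stimulated with NPY near EC25 plus isoproterenol at EC100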
NPY-Y1 antag – blocks the human neuropeptide Y Y1 receptor; P25929; HEK293-CNG Y1 cells, membrane potential fluorescence; NPY at EC95, then isoproterenol; inhibition, % at 3.6 µM; 200,000 compounds, 1% hits; AID 1040;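 active = inhibition above the campaign mean inhibition of all tested compounds plus 3 SD, cut at about 20% in these data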
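Material: HEK293 cells co-expressing NPY Y1 receptor and cyclic-nucleotide gated channel. Timing: compound incubation 1 h at room temperature, readout 45 min post-stimulation. Signal: fluorescence, membrane potential probe.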
NPY-Y2 antag – antagonists of human neuropeptide Y receptor Y2; inhibition, % at 2.7 µM; NPY-Y2 expressing cells, antagonist mode; P49146; 140,000 compounds, 0.99% hits
NPY1 antag conf – confirmation of human neuropeptide Y receptor Y1 antagonists | inhibition, % at 3.6 µM | 1,200 compounds, 21% hits | AID 1254 | HEK293-CNG NPY-Y1, membrane potential fluorescence, cAMP; NPY challenge against isoproterenol-raised cAMP | shares compounds with NPY-Y1 antag; in the data active = inhibition above about 20%
NPY-Y2 antag ct – antagonizes human NPY-Y2, counter-screen to NPY-Y1 antagonists | AID 1255 | inhibition, % at 3.6 µM | 1,200 compounds, 28% hits | HEK293 NPY-Y2 CNG membrane potential fluorescence, antagonism; cells given NPY, then isoproterenol | shares compounds with NPY-Y1 antag
Large screens that a line does not name were inactive (follow-up assays come after a bar, where shown). Only some compounds are listed: those with a hit (about 1.8% of all), similar ones and a draw of the others. Cut-off read from the data, not from the text of the source, unless noted: active = inhibition above about 17%; inactive = the rest.

Cc1ccccc1-c1nc(CN(Cc2c(C)nn(C)c2C)C2CC2)c(C)o1	none (no result: NPY-Y2 antag)
O=C(Nc1ncc(Cc2ccc(SC(F)F)cc2)s1)c1ccccc1	NPY-Y1 antag 21 | NPY1 antag conf inactive | NPY-Y2 antag ct inactive
Cc1cccc(C(C)(C)C)c1OCCCCN1CCCC1	NPY-Y1 antag 21 | NPY1 antag conf inactive | NPY-Y2 antag ct inactive
CC1CCCCC1NC(=O)CN1C(=O)CSc2cc(S(=O)(=O)N3CCCCCC3)ccc21 (stereo not given)	NPY-Y1 antag 31 | NPY1 antag conf inactive | NPY-Y2 antag ct inactive
C=CCn1c(C)cc(C(=O)CSc2nnc(Cc3ccccc3)o2)c1C	NPY-Y1 antag 21 | NPY1 antag conf inactive | NPY-Y2 antag ct inactive
Cc1cc(-c2ccccc2)nc(Oc2ccc(C(C)(C)C)cc2)c1S(C)(=O)=O	NPY-Y1 antag 23 | NPY1 antag conf inactive | NPY-Y2 antag ct inactive
Cc1ccccc1CC1(CO)CCCN(C(=O)CCCN2CCCCC2=O)C1 (stereo not given)	none (no result: NPY-Y2 antag)
Cc1cc(C(=O)COC(=O)c2ccccc2O)c(C)n1Cc1cccs1	none
O=C(NNc1ncccc1Cl)c1c(Cl)cccc1Cl	none (no result: NPY-Y2 antag)
CC(C)(C)NC(=O)c1oc2ccccc2c1COc1ccccc1	NPY-Y1 antag 28 | NPY1 antag conf 26 | NPY-Y2 antag ct inactive
COc1cc2c(cc1NC(=O)CSc1nnc(Cc3cccs3)n1Cc1ccco1)oc1ccccc12	none
Cc1ccc(C(=O)c2cc([N+](=O)[O-])ccc2N2CCCCC2)cc1	NPY-Y1 antag 22 | NPY1 antag conf inactive | NPY-Y2 antag ct 26
CNC(=O)CCC(=O)Nc1ccc(C)cc1	none (no result: NPY-Y2 antag)
CC(C)CC(C(=O)NC1CCCC1)N(Cc1cccs1)C(=O)c1snc(C(N)=O)c1N (stereo not given)	NPY-Y1 antag 21 | NPY1 antag conf inactive | NPY-Y2 antag ct inactive
CCCC(c1nnnn1Cc1ccco1)N1CCN(C2CCCC2)CC1 (stereo not given)	NPY-Y1 antag 22 | NPY1 antag conf inactive | NPY-Y2 antag ct inactive
CCOC(=O)c1sc(NC(NC(=O)c2ccco2)(C(=O)OC)C(F)(F)F)nc1C (stereo not given)	NPY-Y1 antag 32 | NPY1 antag conf inactive | NPY-Y2 antag ct inactive
COc1cccc(C(C(=O)NC2CCCC2)N(CC2CCCO2)C(=O)Cc2cccs2)c1 (stereo not given)	NPY-Y1 antag 26 (no result: NPY-Y2 antag) | NPY1 antag conf inactive | NPY-Y2 antag ct inactive
c1ccc(CN(Cc2ccco2)C(c2ccncc2)c2nnnn2C2CCCC2)cc1 (stereo not given)	NPY-Y1 antag 26 | NPY1 antag conf inactive | NPY-Y2 antag ct inactive
Cc1noc(C)c1CSc1nnnn1-c1ccc(Cl)cc1	none
CC(C)(C)c1ccccc1OCCCCN1CCCC1	none
Cc1ccc(-c2noc(CCCN3C(=O)c4ccccc4C3=O)n2)cc1	none
CC(C)CCNc1nc(-c2ccco2)c2c(c1C#N)CCCC2	NPY-Y1 antag 22 | NPY1 antag conf inactive | NPY-Y2 antag ct inactive
O=C(OCC1CC(c2ccccc2Cl)=NO1)c1ccc(Br)cc1 (stereo not given)	none
Cc1nn(C(C)C(=O)NCc2cccs2)c(C)c1[N+](=O)[O-] (stereo not given)	none (no result: NPY-Y2 antag)
CCN(Cc1ccccc1)C(c1ccc(C)cc1)c1nnnn1C(C)(C)CC (stereo not given)	none
COn1c(=O)c(-c2cccs2)[n+]([O-])c2ccccc21	NPY-Y1 antag 25 | NPY1 antag conf inactive | NPY-Y2 antag ct inactive
N/C(Cc1ccc(Cl)cc1)=N\OC(=O)Cc1ccc([N+](=O)[O-])cc1	none
Cc1nn(S(=O)(=O)c2ccccc2)c(C)c1Sc1ccc([N+](=O)[O-])cc1	NPY-Y1 antag 24 | NPY1 antag conf inactive | NPY-Y2 antag ct inactive
COc1cccc2c3c(c(C)nc12)CCN3c1ccccc1	NPY-Y1 antag 23 (no result: NPY-Y2 antag) | NPY1 antag conf inactive | NPY-Y2 antag ct 21
COc1ccc(NC(=S)N2CCC(C(O)(c3ccccc3)c3ccccc3)CC2)cc1	none
CSc1cccc(NC(=O)Nc2nc3c(C)cccc3s2)c1	none (no result: NPY-Y1 antag, NPY-Y2 antag)
CCOc1ccc(CNC(=O)c2ccc(Sc3ccc(Cl)cc3)c(NC(C)=O)c2)cc1	NPY-Y1 antag 41 | NPY1 antag conf 24 | NPY-Y2 antag ct 20
Cc1cccc(C)c1OCCn1nc(C(=O)O)c2ccccc2c1=O	NPY-Y1 antag 24 | NPY1 antag conf inactive | NPY-Y2 antag ct 23
C=CC[n+]1c(-c2ccc(C)cc2)csc1Nc1c(C)n(C)n(-c2ccccc2)c1=O	none (no result: NPY-Y2 antag)
CC(C)(C)n1nnnc1C(c1ccc(C(F)(F)F)cc1)N(Cc1ccccc1)Cc1ccco1 (stereo not given)	NPY-Y1 antag 47 | NPY1 antag conf 29 | NPY-Y2 antag ct inactive
COc1ccc(C2N(c3ccc(Cl)cc3)N=C(C(C)=O)N(C)N2C(C)=O)cc1 (stereo not given)	NPY-Y1 antag 29 (no result: NPY-Y2 antag) | NPY1 antag conf 20 | NPY-Y2 antag ct inactive
COc1ccc(CN(C(=O)Cc2cccs2)C(C(=O)NC2CCCC2)c2ccncc2)cc1 (stereo not given)	none
O=C(O)c1cc2c(ccc3ccccc32)o1	NPY-Y1 antag 32 | NPY1 antag conf inactive | NPY-Y2 antag ct inactive
Cc1ccc(Cc2cnc(N3C(=N)SC(C)C3=O)s2)cc1 (stereo not given)	NPY-Y1 antag 26 (no result: NPY-Y2 antag) | NPY1 antag conf inactive | NPY-Y2 antag ct inactive
O=C(COc1ccccc1)Nc1ccccc1N1CCCCC1	none
COc1cc(C(=O)Nc2nc(C)cc(C)n2)cc(OC)c1OC	none (no result: NPY-Y1 antag, NPY-Y2 antag)
CN(CC(=O)Nc1ccc(S(=O)(=O)N2CCCC2)cc1)CC(=O)Nc1cccc(F)c1	none (no result: NPY-Y2 antag)
CCCC(c1nnnn1Cc1cccs1)N1CCN(C2CCCC2)CC1 (stereo not given)	NPY-Y1 antag 25 | NPY1 antag conf inactive | NPY-Y2 antag ct inactive
CC[C@H](C)[C@H](NC(N)=O)C(=O)NCCc1ccc(Cl)cc1Cl	none (no result: NPY-Y2 antag)
CCCCC(CCC(=O)Nc1ccccc1C(=O)OCC)C(=O)O (stereo not given)	NPY-Y1 antag 23 | NPY1 antag conf inactive | NPY-Y2 antag ct inactive
COn1c(SCc2ccc(Cl)cc2)nc2ccccc2c1=O	NPY-Y1 antag 38 | NPY1 antag conf 27 | NPY-Y2 antag ct 21
Cc1c(/C(O)=C2/C(=O)C(=O)N(Cc3cccnc3)C2c2ccccn2)cnn1-c1ccccc1 (stereo not given)	none (no result: NPY-Y2 antag)
S=c1nc[nH]c2c1[nH]c1ccccc12	NPY-Y1 antag 39 | NPY1 antag conf inactive | NPY-Y2 antag ct inactive
O=C(COc1ccc(Cl)cc1)Nc1nnc(C2=COCCO2)o1	NPY-Y1 antag 22 (no result: NPY-Y2 antag) | NPY1 antag conf inactive | NPY-Y2 antag ct inactive
COc1cc(C2C(C#N)=C(N)Oc3cc4c(cc32)OCO4)cc(OC)c1OC (stereo not given)	NPY-Y1 antag 22 (no result: NPY-Y2 antag) | NPY1 antag conf inactive | NPY-Y2 antag ct inactive
COC(=O)CC1C(=O)NCCN1C(=S)Nc1ccccc1Cl (stereo not given)	none (no result: NPY-Y2 antag)
